The values that follow come from ChEMBL document CHEMBL2040752, “Synthesis and effects of some novel tetrahydronaphthalene derivatives on proliferation and nitric oxide production in lipopolysaccharide activated Raw 264.7 macrophages” (Eur J Med Chem, 2011).

One may read the inhibition as the relative decrease from the control value, in per cent.

Data set [1] concerns RAW264.7. The experiment in a line: Cytotoxicity against mouse RAW264.7 cells at 50 uM by MTT assay. Format: cell-based. The conditions noted are these: raw264.7, 50 µM. The gist of the method: (§1)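 RAW 264.7 macrophages (4 ×10⁴ per well) pretreated with compound for 1 h, then held with or without LPS ([…]) for 20 h. After the supernatant was removed for nitrite assay, cells got 0.5 mg/mL MTT for 1 h at 37 °C. Formazan was dissolved in DMSO for at least 2 h in the dark and read at 550 nm; data are absorbance, mean ± S.D.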
A general note: Tetrazolium dyes change colour on reduction, which living cells bring about.

For data set [2], the system named is RAW264.7. The experiment in a line: Inhibition of nitrite level in LPS-induced mouse RAW264.7 cells at 50 uM by Griess assay relative to LPS treated control. Format: functional. Put shortly:
(§2)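 RAW 264.7 cells (4 ×10⁴ per well) pre-incubated with compound for 1 h, then stimulated with LPS ([…]) for 20 h. Supernatant mixed 1:1 with Griess reagent (1% sulfanilamide, 0.1% naphthylethylenediamine dihydrochloride, 2% phosphoric acid) for 10 min at room temperature, read at 550 nm against a NaNO₂ standard curve. Nitrite in the LPS-only group is set as 100%; % inhibition given as mean ± value.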
(In general: Nitrite, measured by Griess reagent, commonly stands in for NO production.)

The test system of data set [3] is RAW264.7. The data set is described as follows: Inhibition of nitrite level in LPS-induced mouse RAW264.7 cells at 5 uM by Griess assay relative to LPS treated control. Format: functional. The gist of the method:
as §2

Data set [4] has as its system RAW264.7. The experiment in a line: Cytotoxicity against mouse RAW264.7 cells at 5 uM by MTT assay. It counts as cell-based. Particulars: raw264.7, 5 µM. Put shortly:
as §1

The source made the active and inactive calls. No cut-off for these calls is given here.

With `COc1cc(/C=C/C(=O)Nc2cc3c(cc2C)C(C)(C)CCC3(C)C)ccc1O`, in the data set on RAW264.7 [1], the Activity entry is reported as “Toxic”. Moreover, the inhibition at 50 µM in the data set with RAW264.7 [2] is 48%. This compound also registered an inhibition at 5 µM with RAW264.7 [3] of 17.8%.
For the compound `CC1(C)CCC(C)(C)c2cc(C(=O)NN3CCCCC3)ccc21`, the Activity result in the data set on RAW264.7 [1] is reported as “Toxic”. The same compound came in with an inhibition at 50 µM in the data set on RAW264.7 [2] of 10.5%. Further, in the data set on RAW264.7 [3], the inhibition result was “inactive”.
With `Cc1cc2c(cc1NC(=O)/C=C/c1ccccc1)C(C)(C)CCC2(C)C`, the Activity result in the data set on RAW264.7 [1] was “Toxic”. For the same compound, the inhibition entry in the data set with RAW264.7 [2] and with RAW264.7 [3] was “inactive” throughout.
Regarding `Cc1c(C)c2c(c(C)c1O)CCC(C)(C(=O)O)O2` (stereo not drawn) [TROLOX], the Activity entry in the data set on RAW264.7 [1] and with RAW264.7 [4] was “Non-toxic” throughout. In the data set with RAW264.7 [2], this compound returned an inhibition at 50 µM of 39.3%. In the data set on RAW264.7 [3], this compound came in with an inhibition at 5 µM of 33.4%.
For `CC1(C)CCC(C)(C)c2cc(C(=O)Nc3ncccn3)ccc21`, in the data set on RAW264.7 [2], testing at 50 µM gave an inhibition of 18.6%. In addition, in the data set on RAW264.7 [3], the inhibition entry is “inactive”.
In turn, `Cc1cc2c(cc1NC(=O)CCCC[C@@H]1CCSS1)C(C)(C)CCC2(C)C` gave an inhibition at 50 µM with RAW264.7 [2] of 22.8%. Besides, the inhibition at 5 µM in the data set on RAW264.7 [3] amounted to 28.5%.
As to `COc1ccc(/C=C/C(=O)Nc2cc3c(cc2C)C(C)(C)CCC3(C)C)cc1OC`, the Activity result in the data set on RAW264.7 [1] and with RAW264.7 [4] was “Non-toxic” in each case. Also, testing at 50 µM with RAW264.7 [2] gave an inhibition of 32.8%. At 5 µM the inhibition with RAW264.7 [3] was 24.1%.
Regarding `CC1(C)CCC(C)(C)c2cc(C(=O)NC3CCN(Cc4ccccc4)CC3)ccc21`, the Activity entry with RAW264.7 [1] and in the data set on RAW264.7 [4] was “Non-toxic” throughout. This compound also showed an inhibition at 50 µM in the data set with RAW264.7 [2] of 22.5%. Moreover, the inhibition at 5 µM in the data set on RAW264.7 [3] is 21%.
Turning to `CC1(C)CCC(C)(C)c2cc(C(=O)Nc3nccs3)ccc21`, the Activity result with RAW264.7 [1] was “Toxic”. Besides, at 50 µM the inhibition in the data set on RAW264.7 [2] was 33.5%. Further, in the data set with RAW264.7 [3], the inhibition result is “inactive”.
In turn, `CCOC(=O)N1CCC(NC(=O)c2ccc3c(c2)C(C)(C)CCC3(C)C)CC1` displayed an inhibition at 50 µM in the data set on RAW264.7 [2] of 30%. Further, in the data set with RAW264.7 [3], the inhibition result was “inactive”.
In the case of `Cc1cc2c(cc1NC(=O)C1(C)CCc3c(C)c(O)c(C)c(C)c3O1)C(C)(C)CCC2(C)C` (stereo not drawn), the Activity entry in the data set on RAW264.7 [1] is “Toxic”. This compound also came in with an inhibition at 50 µM in the data set with RAW264.7 [2] of 10.5%. Besides, the inhibition entry in the data set with RAW264.7 [3] was “inactive”.
`CC1(C)CCC(C)(C)c2cc(C(=O)Nc3nc4ccccc4[nH]3)ccc21`: the Activity entry in the data set on RAW264.7 [1] and in the data set with RAW264.7 [4] was “Non-toxic” in each case. The inhibition at 50 µM in the data set on RAW264.7 [2] was determined as 45.7%. The compound further displayed an inhibition at 5 µM with RAW264.7 [3] of 15.6%.
In the case of `COc1ccc(CCCC(=O)Nc2cc3c(cc2C)C(C)(C)CCC3(C)C)cc1OC`, the Activity result in the data set with RAW264.7 [1] is given as “Toxic”. The inhibition entry in the data set with RAW264.7 [2] and in the data set on RAW264.7 [3] was “inactive” throughout.
For the compound `CC1(C)CC(N)CC(C)(C)N1[O]` [TEMPAMINE], the Activity entry in the data set on RAW264.7 [1] and in the data set with RAW264.7 [4] was “Non-toxic” throughout. The same compound gave an inhibition at 50 µM in the data set with RAW264.7 [2] of 45.6%. In the data set with RAW264.7 [3], at 5 µM the inhibition was 26.9%.
Take `CC1(C)CCC(C)(C)c2cc(C(=O)NC3CC3)ccc21`: the Activity entry with RAW264.7 [1] is given as “Toxic”. The same compound showed an inhibition at 50 µM in the data set with RAW264.7 [2] of 38.2%. In addition, the inhibition at 5 µM with RAW264.7 [3] was found to be 20.5%.
Regarding `Cc1cc2c(cc1NC(=O)c1ccc3c(c1)C(C)(C)CCC3(C)C)C(C)(C)CCC2(C)C`, the Activity result in the data set with RAW264.7 [1] and with RAW264.7 [4] was “Toxic” in each case. Moreover, the inhibition entry in the data set on RAW264.7 [2] and with RAW264.7 [3] was “inactive” in each case.
`CC1(C)CCC(C)(C)c2cc(C(=O)Nc3cc[nH]c(=O)n3)ccc21`: the Activity result in the data set on RAW264.7 [1] was “Toxic”. In addition, the inhibition at 50 µM in the data set on RAW264.7 [2] was 21.1%. This compound returned an inhibition at 5 µM with RAW264.7 [3] of 11.5%.
Consider `CC1=C(/C=C/C(C)=C/C=C/C(C)=C/C(=O)O)C(C)(C)CCC1` [TRETINOIN], for which the Activity result in the data set with RAW264.7 [1] and in the data set on RAW264.7 [4] was “Non-toxic” in each case. The same compound yielded an inhibition at 50 µM in the data set with RAW264.7 [2] of 66%. In the data set with RAW264.7 [3], this compound gave an inhibition at 5 µM of 57.2%.
As to `CC1(C)CCC(C)(C)c2cc(C(=O)NCCN3CCOCC3)ccc21`, in the data set with RAW264.7 [1], the Activity entry is on record as “Toxic”. The same compound came in with an inhibition at 50 µM in the data set with RAW264.7 [2] of 40.1%. In addition, in the data set with RAW264.7 [3], the inhibition at 5 µM was 14.3%.
For `O=C(O)/C=C/c1ccc(O)c(O)c1` [CAFFEIC ACID], the Activity result with RAW264.7 [1] and with RAW264.7 [4] was “Non-toxic” each time. In the data set on RAW264.7 [2], 50 µM produced 44.2% inhibition. Besides, the inhibition at 5 µM in the data set with RAW264.7 [3] came out at 23.2%.
For the compound `Cc1cc2c(cc1NC(=O)CCCc1ccccc1)C(C)(C)CCC2(C)C`, in the data set on RAW264.7 [1], the Activity entry is “Toxic”. The inhibition result in the data set with RAW264.7 [2] and with RAW264.7 [3] was “inactive” throughout.
Regarding `CC1(C)CCC(C)(C)c2cc(C(=O)NN3CCCCCC3)ccc21`, the Activity result in the data set with RAW264.7 [1] is “Toxic”. Also, the inhibition at 50 µM in the data set on RAW264.7 [2] worked out at 43.6%. The same compound gave an inhibition at 5 µM in the data set on RAW264.7 [3] of 25.7%.
The matching figures for `CC1(C)CCC(C)(C)c2cc(C(=O)NC3CC(C)(C)N([O])C(C)(C)C3)ccc21`: “Toxic”, 59.2% and 18.2%.
Turning to `CC1(C)CC(NC(=O)c2ccc3c(c2)C(C)(C)CCC3(C)C)CC(C)(C)N1`, the Activity result with RAW264.7 [1] and in the data set with RAW264.7 [4] was “Non-toxic” throughout. In the data set with RAW264.7 [2], this compound returned an inhibition at 50 µM of 42.9%. This compound came in with an inhibition at 5 µM in the data set on RAW264.7 [3] of 19.1%.
With `CC1(C)CCC(C)(C)c2cc(C(=O)Nc3cccc4ccccc34)ccc21`, the inhibition at 50 µM in the data set on RAW264.7 [2] amounted to 5.7%. Also, at 5 µM the inhibition in the data set on RAW264.7 [3] was 10.5%.
`CC1(C)CCC(C)(C)c2cc(C(=O)NCc3ccc(F)cc3F)ccc21`: the Activity entry in the data set with RAW264.7 [1] was “Toxic”. Further, the inhibition at 50 µM with RAW264.7 [2] was 7.7%. In addition, the inhibition entry in the data set with RAW264.7 [3] is “inactive”.
On to `CC1(C)CCC(C)(C)c2cc(C(=O)NN3CCOCC3)ccc21`, for which, in the data set on RAW264.7 [1], the Activity result was “Toxic”. In the data set with RAW264.7 [2], this compound gave an inhibition at 50 µM of 34.3%. In the data set on RAW264.7 [3], this compound yielded an inhibition at 5 µM of 5.8%.
In the data set on RAW264.7 [2], `CC1(C)CCC(C)(C)c2cc(C(=O)NCc3ccccc3)ccc21` showed an inhibition at 50 µM of 15.9%. Further, in the data set on RAW264.7 [3], the inhibition result was “inactive”.
As to `Cc1cc2c(cc1NC(=O)/C=C/c1ccc(O)c(O)c1)C(C)(C)CCC2(C)C`, in the data set with RAW264.7 [1], the Activity entry is on record as “Toxic”. This compound also registered an inhibition at 50 µM with RAW264.7 [2] of 46.2%. Besides, in the data set on RAW264.7 [3], the inhibition at 5 µM is 23.3%.
Turning to `COc1cc(/C=C/C(=O)O)ccc1O` [FERULATE], the Activity entry in the data set on RAW264.7 [1] and in the data set on RAW264.7 [4] was “Non-toxic” in each case. Also, 50 µM produced 39.1% inhibition in the data set with RAW264.7 [2]. Further, in the data set on RAW264.7 [3], the inhibition at 5 µM worked out at 24.8%.
The compound `CC1(C)CCC(C)(C)c2cc(C(=O)NCc3ccc(Cl)cc3Cl)ccc21` had an inhibition at 50 µM with RAW264.7 [2] of 6.6%. The inhibition result in the data set on RAW264.7 [3] was “inactive”.
As for `O=C(O)CCCCC1CCSS1` (stereo not drawn) [LIPOIC ACID, ALPHA], the Activity entry with RAW264.7 [1] and with RAW264.7 [4] was “Non-toxic” throughout. This compound also returned an inhibition at 50 µM in the data set with RAW264.7 [2] of 46%. Besides, in the data set on RAW264.7 [3], the inhibition at 5 µM turned out to be 25.2%.
Regarding `CC(=O)Oc1c(C)c(C)c2c(c1C)CCC(C)(C(=O)Nc1cc3c(cc1C)C(C)(C)CCC3(C)C)O2` (stereo not drawn), in the data set with RAW264.7 [2], the inhibition at 50 µM came out at 4.4%. In the data set on RAW264.7 [3], the inhibition at 5 µM amounted to 15.8%.
